These results are taken from ChEMBL document CHEMBL3393035, “Novel agonists of benzodiazepine receptors: design, synthesis, binding assay and pharmacological evaluation of 1,2,4-triazolo[1,5-a]pyrimidinone and 3-amino-1,2,4-triazole derivatives” (Bioorg Med Chem, 2015).

Activity calls are given as the source filed them. The rule behind the calls is not given here.

Data set [1] in a line: Displacement of [3H]-flumazenil from benzodiazepine receptor in Sprague-Dawley rat brain cortical membranes incubated for 35 mins. Put shortly:
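Rat cortex membranes: homogenized in ice-cold 30 mM Tris-HCl pH 7.4, washed by repeated centrifugation at 4°C, 37°C 30 min preincubation, stored -20°C. 100 µg membrane protein in 50 mM Tris-HCl pH 7.4 with 8.6×10^-5 nmol [3H]-flumazenil plus increasing competitor, 0.5 mL, 30°C 35 min; stopped by centrifugation. NSB with 100 µM diazepam; triplicates; IC50 by nonlinear regression.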

Data set [2] deals with Mus musculus. Nature of the data set: Anticonvulsant activity in ip dosed NMRI mouse assessed as reduction in MES-induced seizures by measuring occurrence of hind limb tonic extensions dosed 30 mins before MES injection and co-treated with 10 mg/kg BZD antagonist flumazenil and measured 30 mins post MES challenge. More on the design: dose 10 mg/kg. It counts as functional, organism-based. As to conditions: Hindlimb. Put shortly: (§1)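 Male NMRI mice (18-22 g) were given drug i.p. at 5 ml/kg in DMSO:water (1:10), 30 min before maximal electroshock (60 Hz, 37.2 mA, 0.25 s). The read-out was occurrence of hind limb tonic extension.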

Data set [3] has as its system Mus musculus. As to the kind of experiment: Toxicity in NMRI albino mouse at 150 mg/kg, ip assessed as induction sedation measured after 24 hrs post dose. The data set is classed as organism-based. More on the design: dose 150 mg/kg, route intraperitoneal. The note with it: in vivo. Put shortly:
(§2)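 Ten randomly selected male NMRI mice given single i.p. doses of 50 or 150 mg/kg in DMSO:water 1:10 (5 ml/kg), then observed for 24 h for toxic reactions, sedation and hypnosis.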

Data set [4] concerns Mus musculus. Nature of the data set: Toxicity in NMRI albino mouse at 150 mg/kg, ip assessed as induction hypnosis measured after 24 hrs post dose. The data set is classed as organism-based. More on the design: dose 150 mg/kg, route intraperitoneal. As to conditions: in vivo. Put shortly:
as §2

The subject of data set [5] is Mus musculus. Nature of the data set: Induction of anterograde amnesia in NMRI albino mouse assessed as reduction in latency to enter dark compartment at 0.325 to 2.5 mg/kg, ip by passive avoidance test. It counts as functional, organism-based. Put shortly: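 Male NMRI mice (18-22 g) dosed i.p. in DMSO:water 1:10 (5 ml/kg), 30 min before the test; midazolam 1 mg/kg i.p. in water as reference. On the testing day, 24 h after training, each mouse is placed in the lit compartment and latency to enter the dark compartment is recorded. n=8 per group, mean + SEM.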

For data set [6], the system named is Mus musculus. As to the kind of experiment: Anticonvulsant activity in ip dosed NMRI mouse assessed as reduction in MES-induced seizures by measuring occurrence of hind limb tonic extensions dosed 30 mins before MES injection and measured 30 mins post MES challenge. The data set is classed as functional. As to conditions: Hindlimb. The essentials: as §1
Data set [7] relates to Mus musculus. As to the kind of experiment: Toxicity in NMRI albino mouse at 50 mg/kg, ip assessed as induction sedation measured after 24 hrs post dose. It counts as organism-based. The arrangement: dose 50 mg/kg, route intraperitoneal. The note with it: in vivo. The essentials: as §2
The subject of data set [8] is Mus musculus. Nature of the data set: Hypnotic effect in NMRI albino mouse assessed as potentiation of pentobarbital sleeping time by measuring duration of loss of righting reflex at 0.625 mg/kg, ip dosed 30 mins before pentobarbital challenge. The data set is classed as functional, organism-based. The arrangement: dose 0.625 mg/kg. The essentials:
(§3)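 Male NMRI mice, 18-22 g, 12 weeks old. Test agent and flumazenil (10 mg/kg) in DMSO:water 1:10, 5 ml/kg i.p., 30 min before pentobarbital 65 mg/kg i.p. (in water). Sleep time is the duration of loss of righting reflex. Mice kept on an electric blanket to prevent hypothermia. n=8 per group, mean + SEM.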

In data set [9] the test system is Mus musculus. Nature of the data set: Hypnotic effect in NMRI albino mouse assessed as potentiation of pentobarbital sleeping time by measuring duration of loss of righting reflex at 1.25 to 5 mg/kg, ip co-treated with 10 mg/kg BZD receptor antagonist flumazenil. The data set is classed as functional, organism-based. The essentials: as §3
For data set [10], the system named is Mus musculus. Nature of the data set: Toxicity in NMRI albino mouse at 50 mg/kg, ip assessed as induction of toxic reactions measured after 24 hrs post dose. It counts as organism-based. More on the design: dose 50 mg/kg, route intraperitoneal. As to conditions: in vivo. Put shortly:
as §2

Data set [11] deals with Mus musculus. As to the kind of experiment: Hypnotic effect in NMRI albino mouse assessed as potentiation of pentobarbital sleeping time by measuring duration of loss of righting reflex dosed intraperitoneally 30 mins before pentobarbital challenge. The data set is classed as functional. Put shortly:
as §3

In data set [12] the test system is Mus musculus. As to the kind of experiment: Toxicity in NMRI albino mouse at 50 mg/kg, ip assessed as induction hypnosis measured after 24 hrs post dose. It counts as organism-based. More on the design: dose 50 mg/kg, route intraperitoneal. The note with it: in vivo. Put shortly:
as §2

Data set [13] deals with Mus musculus. Nature of the data set: Anticonvulsant activity in ip dosed NMRI mouse assessed as reduction in PTZ-induced lethal convulsion dosed 30 mins before PTZ injection and co-treated with BZD antagonist flumazenil and measured 30 mins post PTZ challenge. The data set is classed as functional, organism-based. The essentials:
(§4)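 Male NMRI mice (18-22 g) were given drug i.p. at 5 ml/kg in DMSO:water (1:10), 30 min before PTZ 100 mg/kg i.p. (in water). Mice were watched for 30 min after PTZ and deaths were counted.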

In data set [14] the test system is Mus musculus. As to the kind of experiment: Anticonvulsant activity in ip dosed NMRI mouse assessed as reduction in PTZ-induced lethal convulsion dosed 30 mins before PTZ injection and measured 30 mins post PTZ challenge. It counts as functional. Put shortly: as §4
In data set [15] the test system is Mus musculus. As to the kind of experiment: Toxicity in NMRI albino mouse at 150 mg/kg, ip assessed as induction of toxic reactions measured after 24 hrs post dose. The note with it: in vivo. More on the design: dose 150 mg/kg, route intraperitoneal. It counts as organism-based. Put shortly: as §2
Data set [16] has as its system Mus musculus. Nature of the data set: Hypnotic effect in NMRI albino mouse assessed as potentiation of pentobarbital sleeping time by measuring duration of loss of righting reflex at 1 mg/kg, ip dosed 30 mins before pentobarbital challenge. The arrangement: dose 1 mg/kg. The data set is classed as functional, organism-based. The essentials: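 Male NMRI mice (18-22 g), n=8 per group, received diazepam i.p. in DMSO:water (1:10), 5 ml/kg. Pentobarbital 65 mg/kg i.p. followed 30 min later. Sleep time was the duration of loss of righting reflex; mice were kept on an electric blanket against hypothermia. Data are mean + SEM.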

Data set [17] relates to Mus musculus. Nature of the data set: Induction of anterograde amnesia in NMRI albino mouse assessed as reduction in latency to enter dark compartment at 1 mg/kg, ip by passive avoidance test. The arrangement: dose 1 mg/kg. It counts as functional, organism-based. Put shortly:
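Male NMRI mice (18-22 g), n=8 per group, received midazolam i.p. in distilled water, 5 ml/kg. In the passive avoidance test, mice were placed in the lit compartment on the testing day, 24 h later, and latency to enter the dark compartment was recorded. Data are mean + SEM.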

In the case of `Nc1nnc(-c2ccccc2)n1Cc1ccc(F)cc1`, in [1], the IC50 (commonly the point on the concentration scale where inhibition reaches its midpoint) was 4.45 nM and the Ki (as a rule, a measure of affinity in units of concentration, obtained from inhibition or displacement) stood at 2.73 nM.

As to `Cc1cc(=O)n2nc(-c3ccccc3)n(Cc3ccccc3Cl)c2n1`, the outcome in the data set with Mus musculus [2], with Mus musculus [8], with Mus musculus [9] and in the data set with Mus musculus [13] was inactive. Besides, the Activity result in the data set with Mus musculus [3] was “Toxic”; in the data set with Mus musculus [4] it was “Toxic”; in the data set on Mus musculus [7], “Toxic”; in the data set on Mus musculus [10] it was “Non-toxic”; in the data set with Mus musculus [11] it was “Dose-dependent effect”; in the data set with Mus musculus [12] it was “Toxic”. Also, the Activity entry in the data set with Mus musculus [15] is reported as “Non-toxic”. Further, the result with Mus musculus [5] was Active. In addition, the ED50 (in general, the midpoint of the dose-response relation) in the data set on Mus musculus [6] came to 15 mg/kg; in the data set with Mus musculus [11] (ip), 5 mg/kg; in the data set with Mus musculus [14], 56.6 mg/kg. The compound also had a half-maximal inhibitory concentration (IC50) in [1] of 0.68 nM. This compound came in with an inhibition constant Ki in data set [1] of 0.42 nM.

Consider `Cc1cc(=O)n2nc(-c3ccccc3)n(Cc3ccc(F)cc3)c2n1`, for which, in data set [1], the concentration for half-maximal inhibition (IC50) amounted to 1.59 nM and the inhibition constant Ki amounted to 0.97 nM.

Take `CN1C(=O)CN=C(c2ccccc2)c2cc(Cl)ccc21` [DIAZEPAM]: the outcome in the data set on Mus musculus [2] and with Mus musculus [13] was inactive. Besides, the result in the data set with Mus musculus [16] was Active. The ED50 with Mus musculus [6] came out at 0.74 mg/kg; in the data set on Mus musculus [14], 0.75 mg/kg. For the same compound, in data set [1], the IC50 amounted to 2.5 nM. Also, the affinity in [1], expressed as Ki, was 1.53 nM.

In data set [1], `Nc1nnc(-c2ccccc2)n1Cc1ccccc1` showed an IC50 of 0.87 nM and an inhibition constant Ki of 0.53 nM.

In the case of `Cc1ncc2n1-c1ccc(Cl)cc1C(c1ccccc1F)=NC2`, in the data set on Mus musculus [17], the result was Active.

As for `Cc1cc(=O)n2nc(-c3ccccc3)n(Cc3ccccc3)c2n1`, in data set [1], the IC50 was 2.39 nM and the Ki was 1.46 nM.

Consider `Nc1nnc(-c2ccccc2)n1Cc1ccccc1Cl`, for which, in data set [1], the concentration for half-maximal inhibition (IC50) worked out at 2.24 nM and the affinity corresponds to a Ki of 1.37 nM.
